The target in series [1] is Serine/threonine-protein kinase B-raf (Homo sapiens, UniProt P15056). The experiment in a line: Inhibition of BRAF (unknown origin)-mediated ERK phosphorylation by cell-based assay.
Series [2] addresses Serine/threonine-protein kinase B-raf (Homo sapiens, UniProt P15056, V600E). The experiment in a line: Inhibition of BRAF V600E mutant (unknown origin).
A further series concerns the target Cytochrome P450 3A4 (Homo sapiens, UniProt P08684). The experiment in a line: Inhibition of CYP3A4 (unknown origin). It counts as ADME.
Series [3] is described as follows: Oral bioavailability in rat at 10 mg/kg as single dose. Conditions: in vivo. Type of series: ADME, organism-based. The gist of the method: (§1)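 Rats received a single oral dose of 10 mg/kg. Clearance, volume of distribution, half-life and oral bioavailability were derived from the plasma PK profile.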
The nature of series [4]: Clearance in rat at 10 mg/kg, po as single dose. The arrangement: dose 10 mg/kg, route oral. To be noted: in vivo. It counts as ADME, organism-based. The gist of the method:
as §1

Series [5] is described as follows: Solubility of the compound at pH 7. Type of series: physicochemical. Conditions: buffer.
A short description of series [6]: Half life in rat at 10 mg/kg, po as single dose. Type of series: ADME, organism-based. To be noted: in vivo. The arrangement: dose 10 mg/kg, route oral. The gist of the method:
as §1

A further series has as its system Rattus norvegicus. Briefly: Volume of distribution in rat at 10 mg/kg, po as single dose. It counts as ADME, organism-based. Further details: dose 10 mg/kg, route oral. To be noted: in vivo. The gist of the method: as §1
Series [7] has as its system HT-29. Briefly: Antitumor activity against human HT-29 cells harboring B-RAF V600E mutant xenografted in nude mouse assessed as tumor growth inhibition at 30 mg/kg/day […] relative to control. It counts as functional. The gist of the method:
(§2)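 Nude mice received subcutaneous HT29 (BRAF V600E) colorectal cells at 3×10^6 cells/mouse, and tumors were established over 10 days. Mice were then randomized into 4 groups and dosed orally once daily with vehicle (5 mM citrate) or compound at 10, 30 or 100 mg/kg for 17 days. Tumor growth is given as ΔT/ΔC, and body weight was monitored.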

In series [8] the test system is HT-29. Briefly: Antitumor activity against human HT-29 cells harboring B-RAF V600E mutant xenografted in nude mouse assessed as tumor growth inhibition at 100 mg/kg/day […] relative to control. Type of series: functional. The gist of the method:
as §2
In general terms: Xenograft models place foreign cells or tissue in a host animal.

The target of series [9] is Mast/stem cell growth factor receptor Kit (Homo sapiens, UniProt P10721). The experiment in a line: Inhibition of c-Kit (unknown origin).
Sequence of Mast/stem cell growth factor receptor Kit (P10721 whole entry): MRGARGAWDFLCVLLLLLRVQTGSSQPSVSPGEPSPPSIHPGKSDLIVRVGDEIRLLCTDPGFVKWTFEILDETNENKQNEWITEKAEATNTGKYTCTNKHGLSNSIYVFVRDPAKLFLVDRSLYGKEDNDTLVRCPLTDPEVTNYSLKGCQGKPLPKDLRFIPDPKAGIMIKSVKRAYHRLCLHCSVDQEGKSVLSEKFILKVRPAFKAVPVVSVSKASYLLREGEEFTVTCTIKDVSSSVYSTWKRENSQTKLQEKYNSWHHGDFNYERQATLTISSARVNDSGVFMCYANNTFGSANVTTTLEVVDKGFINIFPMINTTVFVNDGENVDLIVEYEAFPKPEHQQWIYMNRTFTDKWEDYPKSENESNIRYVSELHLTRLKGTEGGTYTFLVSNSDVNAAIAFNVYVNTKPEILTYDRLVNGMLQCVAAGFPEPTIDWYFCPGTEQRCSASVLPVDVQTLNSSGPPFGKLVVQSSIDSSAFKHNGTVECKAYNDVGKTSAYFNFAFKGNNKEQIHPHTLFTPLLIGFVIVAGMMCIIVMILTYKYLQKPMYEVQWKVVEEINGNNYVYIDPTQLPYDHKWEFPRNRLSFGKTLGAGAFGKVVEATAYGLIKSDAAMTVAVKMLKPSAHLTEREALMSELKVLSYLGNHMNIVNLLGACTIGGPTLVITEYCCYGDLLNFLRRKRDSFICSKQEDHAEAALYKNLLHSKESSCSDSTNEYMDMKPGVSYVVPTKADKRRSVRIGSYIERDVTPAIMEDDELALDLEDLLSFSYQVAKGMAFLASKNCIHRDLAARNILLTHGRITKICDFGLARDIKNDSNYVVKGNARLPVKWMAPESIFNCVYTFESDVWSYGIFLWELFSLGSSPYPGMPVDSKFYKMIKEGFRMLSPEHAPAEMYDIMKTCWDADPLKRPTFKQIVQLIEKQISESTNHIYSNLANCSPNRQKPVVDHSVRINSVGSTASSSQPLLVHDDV
For series [10], the system named is HT-29. The experiment in a line: Inhibition of ERK phosphorylation in human HT-29 cells harboring B-RAF V600E mutant xenografted in nude mouse at 30 to 100 mg/kg/day for 16 days measured 4 to 24 hrs post final dose by Western blot analysis relative to control. Type of series: functional, organism-based. Conditions: TDE = time-dependent effect. The gist of the method: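 HT29 (BRAF V600E) subcutaneous xenografts in nude mice were dosed orally once daily in 5 mM citrate vehicle at 30 or 100 mg/kg. Tumors were harvested 4 and 24 h after the final dose. Lysates were analysed by Western blot for pERK and total ERK.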

The nature of series [11]: Stability in mouse plasma assessed as compound remaining at 1 uM at 37 degC after 45 mins. Type of series: ADME, cell-free. To be noted: read-out: Stability.
Series [12] concerns the target Voltage-gated inwardly rectifying potassium channel KCNH2 (Homo sapiens, UniProt Q12809). The experiment in a line: Inhibition of human ERG.
The target in series [13] is Platelet-derived growth factor receptor (Homo sapiens, UniProt P09619+P16234). Briefly: Inhibition of PDGFR (unknown origin). Type of series: protein-complex assay.
The test system of series [14] is Mus musculus. Briefly: Toxicity in human HT-29 cells harboring B-RAF V600E mutant xenografted nude mouse assessed as body weight loss at 30 mg/kg/day […] relative to control. It counts as organism-based. To be noted: in vivo. The gist of the method:
as §2

For series [15], the target named is Macrophage colony-stimulating factor 1 receptor (Homo sapiens, UniProt P07333). Briefly: Inhibition of CSF1R kinase (unknown origin).
Series [16] has as its system Mus musculus. The experiment in a line: Toxicity in human HT-29 cells harboring B-RAF V600E mutant xenografted nude mouse assessed as body weight loss at 10 mg/kg/day for […] relative to control. It counts as organism-based. To be noted: in vivo. The gist of the method:
as §2

Series [17] relates to Mus musculus. Briefly: Toxicity in human HT-29 cells harboring B-RAF V600E mutant xenografted nude mouse assessed as body weight loss at 100 mg/kg/day […] relative to control. Conditions: in vivo. Type of series: organism-based. The gist of the method: as §2
In series [18] the target is Tyrosine-protein kinase Lck (Homo sapiens, UniProt P06239). The experiment in a line: Inhibition of LCK (unknown origin).
Sequence of Tyrosine-protein kinase Lck (P06239 whole entry): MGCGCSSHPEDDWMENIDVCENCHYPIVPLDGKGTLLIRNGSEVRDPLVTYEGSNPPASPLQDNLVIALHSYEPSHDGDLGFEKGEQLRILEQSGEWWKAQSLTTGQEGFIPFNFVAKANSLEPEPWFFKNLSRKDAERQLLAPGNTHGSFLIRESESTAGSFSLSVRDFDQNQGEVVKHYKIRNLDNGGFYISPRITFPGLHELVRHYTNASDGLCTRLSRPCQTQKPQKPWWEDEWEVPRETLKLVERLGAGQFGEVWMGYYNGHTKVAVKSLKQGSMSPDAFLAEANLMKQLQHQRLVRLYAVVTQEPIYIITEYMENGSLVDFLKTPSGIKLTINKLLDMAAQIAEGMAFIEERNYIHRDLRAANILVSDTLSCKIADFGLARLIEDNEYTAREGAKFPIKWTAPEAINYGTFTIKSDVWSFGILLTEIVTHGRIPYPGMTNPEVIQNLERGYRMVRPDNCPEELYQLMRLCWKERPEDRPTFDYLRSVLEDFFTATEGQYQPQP
Series [19] has as its target Proto-oncogene tyrosine-protein kinase Src (Homo sapiens) (UniProt P12931). The experiment in a line: Inhibition of SRC (unknown origin).
The target of series [20] is Vascular endothelial growth factor receptor (Homo sapiens, UniProt P17948+P35916+P35968). Briefly: Inhibition of VEGFR (unknown origin). Type of series: protein assay.
Series [21] deals with HT-29. Briefly: Antitumor activity against human HT-29 cells harboring B-RAF V600E mutant xenografted in nude mouse assessed as tumor growth inhibition at 10 mg/kg/day for […] relative to control. It counts as functional. The gist of the method:
as §2

Converted amounts (≈) assume the structure as drawn. The source made the active and inactive calls. No cut-off for these calls is given here. Some results are limits rather than exact numbers.

Sequence of Cytochrome P450 3A4 (P08684 whole entry): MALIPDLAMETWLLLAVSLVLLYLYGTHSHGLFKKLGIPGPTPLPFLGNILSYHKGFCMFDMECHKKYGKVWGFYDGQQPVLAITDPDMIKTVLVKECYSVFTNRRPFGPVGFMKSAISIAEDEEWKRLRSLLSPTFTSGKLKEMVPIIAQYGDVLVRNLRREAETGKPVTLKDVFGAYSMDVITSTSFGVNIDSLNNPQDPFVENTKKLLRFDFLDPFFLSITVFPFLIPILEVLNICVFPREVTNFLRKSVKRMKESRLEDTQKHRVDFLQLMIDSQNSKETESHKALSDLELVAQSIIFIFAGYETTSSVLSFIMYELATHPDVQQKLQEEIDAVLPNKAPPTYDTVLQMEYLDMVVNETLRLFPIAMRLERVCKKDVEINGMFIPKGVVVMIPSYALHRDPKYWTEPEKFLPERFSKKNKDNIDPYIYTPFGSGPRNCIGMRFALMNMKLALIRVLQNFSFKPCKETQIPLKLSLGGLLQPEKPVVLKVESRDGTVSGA
Sequence of Serine/threonine-protein kinase B-raf (Homo sapiens, UniProt P15056) (P15056 whole entry): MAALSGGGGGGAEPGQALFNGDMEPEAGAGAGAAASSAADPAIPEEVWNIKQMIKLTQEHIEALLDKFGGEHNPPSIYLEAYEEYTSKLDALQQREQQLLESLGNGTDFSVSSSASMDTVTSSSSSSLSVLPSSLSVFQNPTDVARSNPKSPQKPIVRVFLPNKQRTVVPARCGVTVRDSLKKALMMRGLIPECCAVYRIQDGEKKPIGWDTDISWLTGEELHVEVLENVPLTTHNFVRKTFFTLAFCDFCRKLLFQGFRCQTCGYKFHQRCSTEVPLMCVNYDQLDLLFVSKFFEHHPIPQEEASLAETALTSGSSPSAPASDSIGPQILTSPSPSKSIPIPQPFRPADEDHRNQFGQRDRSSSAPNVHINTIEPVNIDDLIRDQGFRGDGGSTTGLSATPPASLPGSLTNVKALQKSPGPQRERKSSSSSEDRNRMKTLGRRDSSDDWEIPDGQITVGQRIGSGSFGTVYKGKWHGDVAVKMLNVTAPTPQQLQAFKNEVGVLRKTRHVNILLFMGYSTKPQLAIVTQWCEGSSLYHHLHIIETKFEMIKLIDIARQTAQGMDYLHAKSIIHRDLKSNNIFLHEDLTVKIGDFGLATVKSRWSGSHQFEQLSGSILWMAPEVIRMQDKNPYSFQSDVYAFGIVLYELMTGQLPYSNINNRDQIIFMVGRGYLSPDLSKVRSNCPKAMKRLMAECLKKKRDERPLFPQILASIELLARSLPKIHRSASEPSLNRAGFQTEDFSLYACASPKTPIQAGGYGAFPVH
Sequence of Serine/threonine-protein kinase B-raf (Homo sapiens, UniProt P15056, V600E) (P15056 2-766 V600E limits assumed): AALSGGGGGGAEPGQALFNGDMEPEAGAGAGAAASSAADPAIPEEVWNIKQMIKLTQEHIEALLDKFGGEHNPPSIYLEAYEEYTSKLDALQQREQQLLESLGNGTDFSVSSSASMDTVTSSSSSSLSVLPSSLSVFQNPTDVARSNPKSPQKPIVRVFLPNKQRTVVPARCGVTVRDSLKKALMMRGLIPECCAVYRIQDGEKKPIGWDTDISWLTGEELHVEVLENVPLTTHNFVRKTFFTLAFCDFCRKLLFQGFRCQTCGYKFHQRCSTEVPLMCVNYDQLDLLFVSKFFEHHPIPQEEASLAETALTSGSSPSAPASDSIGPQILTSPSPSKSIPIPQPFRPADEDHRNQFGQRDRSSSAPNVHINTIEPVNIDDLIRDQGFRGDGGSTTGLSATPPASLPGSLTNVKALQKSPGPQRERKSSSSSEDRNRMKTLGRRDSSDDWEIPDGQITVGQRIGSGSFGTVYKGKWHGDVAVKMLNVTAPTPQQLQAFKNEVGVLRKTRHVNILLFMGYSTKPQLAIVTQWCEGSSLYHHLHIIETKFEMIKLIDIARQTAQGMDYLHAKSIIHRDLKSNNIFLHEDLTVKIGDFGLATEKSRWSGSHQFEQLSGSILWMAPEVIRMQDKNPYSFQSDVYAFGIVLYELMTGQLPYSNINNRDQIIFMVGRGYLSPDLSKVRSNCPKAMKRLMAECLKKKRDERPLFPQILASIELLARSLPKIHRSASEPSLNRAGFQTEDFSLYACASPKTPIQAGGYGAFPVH
Sequence of Voltage-gated inwardly rectifying potassium channel KCNH2 (Q12809 whole entry): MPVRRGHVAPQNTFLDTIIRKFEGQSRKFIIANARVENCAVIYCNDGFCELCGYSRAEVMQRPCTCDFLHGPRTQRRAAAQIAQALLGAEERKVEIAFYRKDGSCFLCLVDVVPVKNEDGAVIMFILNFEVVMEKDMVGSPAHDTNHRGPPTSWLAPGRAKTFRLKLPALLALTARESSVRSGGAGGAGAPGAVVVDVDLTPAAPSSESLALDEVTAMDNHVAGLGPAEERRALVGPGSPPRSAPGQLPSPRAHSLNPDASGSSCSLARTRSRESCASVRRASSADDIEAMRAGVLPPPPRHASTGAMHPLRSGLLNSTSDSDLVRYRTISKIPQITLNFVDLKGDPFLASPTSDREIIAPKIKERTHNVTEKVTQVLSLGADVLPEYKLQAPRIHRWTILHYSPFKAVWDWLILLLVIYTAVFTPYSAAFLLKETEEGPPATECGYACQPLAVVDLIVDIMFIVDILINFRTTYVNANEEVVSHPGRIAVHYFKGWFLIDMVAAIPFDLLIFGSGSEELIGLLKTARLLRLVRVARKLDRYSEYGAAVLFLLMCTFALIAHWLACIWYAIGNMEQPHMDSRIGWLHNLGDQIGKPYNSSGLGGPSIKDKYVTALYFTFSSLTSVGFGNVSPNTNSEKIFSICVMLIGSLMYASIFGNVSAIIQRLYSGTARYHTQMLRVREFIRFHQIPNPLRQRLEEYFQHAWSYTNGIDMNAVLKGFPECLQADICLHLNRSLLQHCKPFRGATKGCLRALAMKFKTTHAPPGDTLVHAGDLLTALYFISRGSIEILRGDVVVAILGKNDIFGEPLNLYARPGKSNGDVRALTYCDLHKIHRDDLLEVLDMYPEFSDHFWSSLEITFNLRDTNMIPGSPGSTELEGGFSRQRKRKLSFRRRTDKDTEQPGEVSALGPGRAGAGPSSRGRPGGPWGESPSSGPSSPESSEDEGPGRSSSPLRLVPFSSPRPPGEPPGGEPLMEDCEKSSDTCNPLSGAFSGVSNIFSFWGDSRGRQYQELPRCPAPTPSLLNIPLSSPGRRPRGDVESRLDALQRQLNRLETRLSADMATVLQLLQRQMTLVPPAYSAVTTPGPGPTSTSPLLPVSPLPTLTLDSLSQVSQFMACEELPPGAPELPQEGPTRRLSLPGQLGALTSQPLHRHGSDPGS

Broadly, the EC50 is the concentration at which the effect is half-maximal. A lower EC50 goes with a more potent agent. The IC50 is the midpoint of a concentration-inhibition curve. A low value points to greater potency in that assay. With `CC(C)N1CCN(CC(=O)Nc2cc(Oc3ccc4c(c3)nc(Nc3cc(C(F)(F)F)ccc3F)n4C)ccn2)CC1`, the EC50 in series [1] is 100 nM. For the same molecule, in series [2], 6 nM corresponded to half-maximal inhibition (IC50). Further, at Cytochrome P450 3A4, the INH turned out to be 14 µM.
As to `CC(=O)Nc1cc(Oc2ccc3c(c2)nc(Nc2ccc(C(C)(C)C)cc2)n3C)ccn1`, the response in [1] was half-maximal at 50 nM (EC50). Besides, the IC50 in series [2] came to 9 nM.
On to `CC(=O)Nc1cc(Oc2ccc3c(c2)nc(Nc2cccc(C(C)C)c2)n3C)ccn1`, for which the EC50 in series [1] was 50 nM. In series [2], this molecule had an IC50 of less than 0.4 nM.
In the same order, the values of `CC(=O)Nc1cc(Oc2ccc3c(c2)nc(Nc2cccc(C(F)(F)F)c2)n3C)ccn1` are 400 nM and 3 nM.
Molecule `CCc1cccc(Nc2nc3cc(Oc4ccnc(NC(C)=O)c4)ccc3n2C)c1` gave an EC50 in series [1] of 100 nM. The molecule further came in with an IC50 in [2] of less than 0.4 nM.
In the case of `CN1CCC(C(=O)Nc2cc(Oc3ccc4c(c3)nc(Nc3cccc(C(C)(C)C)c3)n4C)ccn2)CC1`, the EC50 in [1] was determined as 100 nM. Moreover, half-maximal inhibition in [2] (IC50) required 10 nM.
In general, bioavailability refers to dose-corrected exposure relative to a reference, in per cent. In general, CL/F refers to the apparent clearance, not corrected for the fraction that reaches the circulation. `CC(C)N1CCC(C(=O)Nc2cc(Oc3ccc4c(c3)nc(Nc3cc(C(F)(F)F)ccc3F)n4C)ccn2)CC1` displayed an EC50 in series [1] of 100 nM. Besides, the IC50 in [2] turned out to be 2 nM. Also, the bioavailability in series [3] was 54%. Also, the CL/F in series [4] amounted to 49 mL/min/kg.
For `CC(=O)Nc1cc(Oc2ccc3c(c2)nc(Nc2cccc(C(C)(C)C)c2)n3C)ccn1`, a half-maximal effect in [1] (EC50) was put at 40 nM. The same molecule registered an IC50 in series [2] of 3 nM.
What is called solubility is the dissolved amount per volume that the medium holds. Higher therefore signals a readily soluble substance. As usually defined, the half-life is how long it takes for the measured level to halve. A higher half-life goes with slow decline. With `CC(C)N1CCC(C(=O)Nc2cc(Oc3ccc4c(c3)nc(Nc3cccc(C(C)(C)C)c3)n4C)ccn2)CC1`, the EC50 in series [1] was 100 nM. 20 nM corresponded to half-maximal inhibition in [2] (IC50). In series [5], this molecule displayed a solubility of 581 µg/mL (≈ 1070 µM). At Cytochrome P450 3A4, this molecule came in with an INH of 3 µM. Besides, the bioavailability in [3] came out at 15%. In [6], the half-life was 4.18 h. Further, in the series on Rattus norvegicus, the Vd is 17.784 L/kg. The CL/F in [4] was 90 mL/min/kg.
The molecule `Cn1c(Nc2cccc(C(C)(C)C)c2)nc2cc(Oc3ccnc(NC(=O)C4CCNCC4)c3)ccc21` had an EC50 in series [1] of 100 nM. Besides, in series [2], the IC50 is 7 nM.
In turn, `CCc1ccc(Nc2nc3cc(Oc4ccnc(NC(C)=O)c4)ccc3n2C)cc1` showed an EC50 in series [1] of 80 nM. In [2], this molecule gave an IC50 of 1 nM.
By T/C is commonly meant the result in the treated group divided by that in the control group, in per cent. The molecule `CCN1CCN(CC(=O)Nc2cc(Oc3ccc4c(c3)nc(Nc3cc(C(F)(F)F)ccc3F)n4C)ccn2)CC1` came in with an EC50 in series [1] of 100 nM. In addition, the T/C in the series on HT-29 [7] amounted to 72%; in the series on HT-29 [8] it was 75%; with HT-29 [21], 52%. Further, the IC50 in [2] was 6 nM; in [9], less than 10 nM; in series [13], less than 10 nM; in [15], less than 10 nM; in [18], 240 nM; in [20], less than 10 nM. Moreover, the inhibition entry with HT-29 [10] is “tde”. Also, the remaining at 0.75 h, 1 µM in [11] turned out to be 1%. For the same molecule, the results for the INH (on Cytochrome P450 3A4; in series [12]) were greater than 25 µM and 2.3 µM, respectively. This molecule came in with a bioavailability in series [3] of 40%. Also, the Activity result with Mus musculus [14] is recorded as “Non-toxic”; in the series on Mus musculus [16] it was “Non-toxic”; in the series on Mus musculus [17] it was 13%. The half-life in [6] came to 5.67 h. Also, the Vd in the series with Rattus norvegicus stood at 12.737 L/kg. Also, the inhibition entry in [19] was “inactive”. This molecule came in with a CL/F in [4] of 32 mL/min/kg.
Regarding `CC(=O)Nc1cc(Oc2ccc3c(c2)nc(Nc2cccc(OC(F)(F)F)c2)n3C)ccn1`, the EC50 in series [1] was determined as 100 nM. This molecule yielded an IC50 in series [2] of 0.4 nM.
`CC(=O)Nc1cc(Oc2ccc3c(c2)nc(Nc2ccc(OC(F)(F)F)cc2)n3C)ccn1` had an EC50 in [1] of 100 nM. The molecule further came in with an IC50 in series [2] of 1 nM.
Consider `CC(=O)Nc1cc(Oc2ccc3c(c2)nc(Nc2cc(C(F)(F)F)ccc2F)n3C)ccn1`, for which the EC50 in series [1] was 90 nM. In [2], this molecule returned an IC50 of 1 nM.
In [1], `CC(=O)Nc1cc(Oc2ccc3c(c2)nc(Nc2ccc(C(C)C)cc2)n3C)ccn1` yielded an EC50 of 90 nM. This molecule had an IC50 in [2] of 4 nM.
`CC(=O)Nc1cc(Oc2ccc3c(c2)nc(Nc2ccc(C(F)(F)F)cc2)n3C)ccn1` returned an EC50 in series [1] of 50 nM. Besides, in series [2], 4 nM corresponded to half-maximal inhibition (IC50). For the same molecule, in [11], the remaining at 0.75 h, 1 µM amounted to 100%.

The values above are taken from ChEMBL document CHEMBL3351360, “Design and Synthesis of Orally Bioavailable Benzimidazole Reverse Amides as Pan RAF Kinase Inhibitors” (ACS Med Chem Lett, 2014).
